Active and inactive are the calls of the source. No cut-off for these calls is given here.
Tests used:
Danio rerio [1] = organism: Danio rerio; test: Inhibition of BMPR1 in zebrafish assessed as penetrance of mild embryonic axis dorsalization at 10 uM treated at 3 hrs post-fertilization measured at 48 hrs; design: scale not given: the % may be the effect or the level left
How it was run: (§1)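 Compound added at the stated times and concentrations. Gross morphology scored visually at up to 48 h.p.f. for dorsalization of the embryonic axis.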

Danio rerio [2] = organism: Danio rerio; test: Inhibition of BMPR1 in zebrafish assessed as penetrance of moderate embryonic axis dorsalization at 10 uM treated continuously from 2 hrs post-fertilization measured after 48 hrs; design: scale not given: the % may be the effect or the level left; how it was run: as §1
C2C12 = test: Inhibition of BMPR1-mediated osteoblast differentiation in BMP4-stimulated mouse C2C12 cells assessed as decrease in alkaline phosphatase level at 4 uM by spectrophotometry; assay type: cell-based
How it was run: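 C2C12 cells were seeded at 2,000 per well in DMEM with 2% FBS and treated in quadruplicate with BMP4 or BMP6 plus compound or vehicle. After 5 d, cells were lysed in TBS with 1% Triton X-100. Lysates were incubated 1 h with p-nitrophenylphosphate and alkaline phosphatase was read as absorbance at 405 nm. Cell count was measured by CyQuant in parallel wells.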

Mus musculus [3] = organism: Mus musculus; test: Inhibition of BMPR1-mediated Smad-5 phosphorylation in BMP2-stimulated mouse BMPR2 deficient PASMC at 4 uM treated 30 mins before BMP2 challenge measured after 30 mins by immunoblot analysis
Danio rerio [4] = organism: Danio rerio; test: Inhibition of BMPR1 in zebrafish assessed as penetrance of moderate embryonic axis dorsalization at 1 uM treated at 3 hrs post-fertilization measured at 48 hrs; design: scale not given: the % may be the effect or the level left; how it was run: as §1
Mus musculus [5] = organism: Mus musculus; test: Inhibition of BMPR1-mediated Smad-8 phosphorylation in BMP7-stimulated mouse PASMC at 4 uM treated 30 mins before BMP7 challenge measured after 30 mins by immunoblot analysis
How it was run: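 Wild-type mouse PASMCs were kept in RPMI with 0.5% FCS for 24 h. They were preincubated with compound or vehicle for 30 min, then stimulated for 30 min with recombinant BMP2, BMP4, BMP6 or BMP7 at 10 ng ml−1. Lysates in SDS buffer were immunoblotted with anti-phospho-SMAD1/5/8. Total SMAD1 and α-tubulin served as loading controls, and bands were quantified by phosphorimager.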

Mus musculus [6] = organism: Mus musculus; test: Inhibition of ALK6-mediated Smad-1 phosphorylation in BMPR2 deficient mouse PASMC at 10 uM by immunoblot analysis
How it was run: (§2)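 BMPR-II–deficient mouse PASMCs (RPMI, 10% FBS) transiently transfected with constitutively active ALK2, ALK3 or ALK6 cDNA, or plasmid-only control. Incubated with or without compound (10 µM). Extracts lysed in SDS buffer, run on SDS-PAGE and immunoblotted for phospho-SMAD1/5/8; quantitated by phosphorimager.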

Danio rerio [7] = organism: Danio rerio; test: Inhibition of BMPR1 in zebrafish assessed as penetrance of mild embryonic axis dorsalization at 0.2 uM treated at 3 hrs post-fertilization measured at 48 hrs; design: scale not given: the % may be the effect or the level left; how it was run: as §1
Mus musculus [8] = test: Inhibition of iron-dextran conjugate-induced Smad-1 phosphorylation in C57BL/6 mouse at 23 ug/g, iv after 1 hr; assay type: functional, organism-based
Danio rerio [9] = organism: Danio rerio; test: Inhibition of BMPR1 in zebrafish assessed as penetrance of mild embryonic axis dorsalization at 10 uM treated continuously from 4 hrs post-fertilization measured after 48 hrs; design: scale not given: the % may be the effect or the level left; how it was run: as §1
Danio rerio [10] = organism: Danio rerio; test: Inhibition of BMPR1 in zebrafish assessed as severity of embryonic axis dorsalization at 0.2 uM treated at 3 hrs post-fertilization measured at 48 hrs; design: scale not given: the % may be the effect or the level left
Mus musculus [11] = organism: Mus musculus; test: Inhibition of BMPR1-mediated Smad-1 phosphorylation in BMP2-stimulated mouse BMPR2 deficient PASMC at 4 uM treated 30 mins before BMP2 challenge measured after 30 mins by immunoblot analysis
How it was run: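 PASMCs (wild-type or BMPR-II–deficient) were kept 24 h in RPMI with 0.5% FCS, preincubated 30 min with compound or vehicle, then stimulated 30 min with recombinant BMP (10 ng ml−1). Extracts in SDS-lysis buffer were immunoblotted for phospho-SMAD1/5/8, with total SMAD1 and α-tubulin as loading controls. Bands were quantitated by phosphorimager.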

Danio rerio [12] = organism: Danio rerio; test: Inhibition of BMPR1 in zebrafish assessed as penetrance of normal embryonic axis dorsalization at 10 uM treated at 2 to 4 hrs post-fertilization measured at 48 hrs; design: scale not given: the % may be the effect or the level left
Danio rerio [13] = organism: Danio rerio; test: Inhibition of BMPR1 in zebrafish assessed as penetrance of normal embryonic axis dorsalization at 10 uM treated continuously from 6 hrs post-fertilization measured at 48 hrs; design: scale not given: the % may be the effect or the level left
[14] = molecular target: Vascular endothelial growth factor receptor 2 (Danio rerio) (UniProt Q5GIT4); test: Inhibition of KDR in zebrafish assessed as embryonic axis dorsalization at 10 uM treated occasionally at 6 to 8 hrs post-fertilization measured at 48 hrs
Sequence of Vascular endothelial growth factor receptor 2 (Danio rerio) (Q5GIT4 whole entry): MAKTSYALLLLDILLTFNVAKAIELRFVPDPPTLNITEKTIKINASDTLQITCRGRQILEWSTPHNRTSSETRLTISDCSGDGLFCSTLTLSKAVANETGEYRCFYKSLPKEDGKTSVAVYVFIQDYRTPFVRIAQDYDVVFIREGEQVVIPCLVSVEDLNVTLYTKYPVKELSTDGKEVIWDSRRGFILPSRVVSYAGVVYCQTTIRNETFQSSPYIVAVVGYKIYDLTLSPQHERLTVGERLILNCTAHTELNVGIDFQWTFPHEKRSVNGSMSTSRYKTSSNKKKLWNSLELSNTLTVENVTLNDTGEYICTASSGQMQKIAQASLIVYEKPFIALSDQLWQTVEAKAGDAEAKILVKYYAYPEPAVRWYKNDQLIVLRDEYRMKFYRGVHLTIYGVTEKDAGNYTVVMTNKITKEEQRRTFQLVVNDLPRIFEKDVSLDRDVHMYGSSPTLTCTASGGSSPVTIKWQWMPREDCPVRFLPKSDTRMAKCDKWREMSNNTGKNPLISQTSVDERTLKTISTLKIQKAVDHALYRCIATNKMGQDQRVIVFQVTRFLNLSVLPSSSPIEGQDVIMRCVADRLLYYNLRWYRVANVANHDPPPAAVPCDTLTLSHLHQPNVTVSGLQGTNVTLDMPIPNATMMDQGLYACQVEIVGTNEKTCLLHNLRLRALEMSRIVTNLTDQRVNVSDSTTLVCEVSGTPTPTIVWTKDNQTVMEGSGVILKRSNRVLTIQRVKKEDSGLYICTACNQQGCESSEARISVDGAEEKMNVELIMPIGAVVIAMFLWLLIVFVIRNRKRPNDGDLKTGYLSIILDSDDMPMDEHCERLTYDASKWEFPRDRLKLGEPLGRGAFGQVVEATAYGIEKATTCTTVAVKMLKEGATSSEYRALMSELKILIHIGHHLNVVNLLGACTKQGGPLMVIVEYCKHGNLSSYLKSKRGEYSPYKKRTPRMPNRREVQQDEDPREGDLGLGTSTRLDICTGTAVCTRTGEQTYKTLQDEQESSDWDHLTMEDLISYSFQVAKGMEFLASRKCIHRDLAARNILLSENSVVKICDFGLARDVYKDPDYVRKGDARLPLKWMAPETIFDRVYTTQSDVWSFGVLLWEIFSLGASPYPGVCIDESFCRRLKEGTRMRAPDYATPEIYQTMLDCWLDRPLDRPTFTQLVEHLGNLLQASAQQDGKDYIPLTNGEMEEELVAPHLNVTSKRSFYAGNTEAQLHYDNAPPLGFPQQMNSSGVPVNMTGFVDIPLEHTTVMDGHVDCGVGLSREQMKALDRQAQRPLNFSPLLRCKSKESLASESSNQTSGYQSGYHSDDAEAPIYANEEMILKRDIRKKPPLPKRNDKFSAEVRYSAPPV
How it was run: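 Newly fertilised WT zebrafish eggs were arrayed in triplicate in E3 buffer and kept at 28.5 °C. Compound (10 µM) was added at 6–8 h.p.f. Gross morphology was inspected visually for dorsalisation or ventralisation of the embryonic axis, with photographs at 36–48 h.p.f.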

Mus musculus [15] = organism: Mus musculus; test: Inhibition of BMPR1-mediated Smad-8 phosphorylation in BMP6-stimulated mouse BMPR2 deficient PASMC at 4 uM treated 30 mins before BMP6 measured after 30 mins by immunoblot analysis
Mus musculus [16] = organism: Mus musculus; test: Inhibition of BMPR1-mediated Smad-5 phosphorylation in BMP6-stimulated mouse BMPR2 deficient PASMC at 4 uM treated 30 mins before BMP6 challenge measured after 30 mins by immunoblot analysis
Danio rerio [17] = organism: Danio rerio; test: Inhibition of BMPR1 in zebrafish assessed as penetrance of moderate embryonic axis dorsalization at 0.2 uM treated at 3 hrs post-fertilization measured at 48 hrs; design: scale not given: the % may be the effect or the level left; how it was run: as §1
Mus musculus [18] = organism: Mus musculus; test: Inhibition of ALK2-mediated Smad-8 phosphorylation in BMPR2 deficient mouse PASMC at 10 uM by immunoblot analysis; how it was run: as §2
Danio rerio [19] = organism: Danio rerio; test: Inhibition of BMPR1 in zebrafish assessed as severity of embryonic axis dorsalization at 10 uM treated continuously from 6 hrs post-fertilization measured at 48 hrs; design: scale not given: the % may be the effect or the level left
Danio rerio [20] = organism: Danio rerio; test: Inhibition of BMPR1 in zebrafish assessed as penetrance of moderate embryonic axis dorsalization at 7.5 uM treated at 3 hrs post-fertilization measured at 48 hrs; design: scale not given: the % may be the effect or the level left
Danio rerio [21] = organism: Danio rerio; test: Inhibition of BMPR1 in zebrafish assessed as penetrance of moderate embryonic axis dorsalization at 10 uM treated at 2 to 8 hrs post-fertilization measured at 48 hrs; design: scale not given: the % may be the effect or the level left; how it was run: as §1
Danio rerio [22] = organism: Danio rerio; test: Inhibition of BMPR1 in zebrafish assessed as penetrance of moderate embryonic axis dorsalization at 10 uM treated continuously from 10 hrs post-fertilization measured at 48 hrs; design: scale not given: the % may be the effect or the level left; how it was run: as §1
Mus musculus [23] = organism: Mus musculus; test: Inhibition of BMPR1-mediated Smad-1 phosphorylation in BMP4-stimulated mouse PASMC at 100 to 200 ng/ml treated 30 mins before BMP4 challenge measured after 30 mins by immunoblot analysis
How it was run: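 Mouse PASMCs were serum-reduced 24 h in 0.5% FCS RPMI, pretreated 30 min with noggin or vehicle, then given BMP4 for 30 min. Lysates in SDS buffer were immunoblotted for phospho-SMAD1/5/8 and phospho-MAPK p38, and signals were quantitated by phosphorimager.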

Danio rerio [24] = organism: Danio rerio; test: Inhibition of BMPR1 in zebrafish assessed as decrease in eve1 expression at 10 uM treated at 18-somite stage measured at 48 hrs
Mus musculus [25] = organism: Mus musculus; test: Inhibition of BMPR1-mediated Smad-5 phosphorylation in BMP7-stimulated mouse BMPR2 deficient PASMC at 4 uM treated 30 mins before BMP7 challenge measured after 30 mins by immunoblot analysis

Structure (SMILES): c1cc(-c2cnn3cc(-c4ccc(OCCN5CCCCC5)cc4)cnc23)ccn1 [DORSOMORPHIN]
- Activity (Danio rerio [1]): 3%
- Activity (Danio rerio [2]): 0%
- inhibition (C2C12): Active
- inhibition (Mus musculus [3]): Active
- Activity (Danio rerio [4]): 0%
- inhibition (Mus musculus [5]): Active
- inhibition (Mus musculus [6]): Active
- Activity (Danio rerio [7]): 0%
- inhibition (Mus musculus [8]): Active
- Activity (Danio rerio [9]): 0%
- Activity (Danio rerio [10]): 0%
- inhibition (Mus musculus [11]): Active
- Activity (Danio rerio [12]): 0%
- Activity (Danio rerio [13]): 0%
- inhibition [14]: inactive
- inhibition (Mus musculus [15]): Active
- inhibition (Mus musculus [16]): Active
- Activity (Danio rerio [17]): 0%
- inhibition (Mus musculus [18]): Active
- Activity (Danio rerio [19]): 0%
- Activity (Danio rerio [20]): 42%
- Activity (Danio rerio [21]): 0%
- Activity (Danio rerio [22]): 0%
- inhibition (Mus musculus [23]): Active
- inhibition (Danio rerio [24]): Active
- inhibition (Mus musculus [25]): Active

Source: ChEMBL document CHEMBL1212693, “Dorsomorphin inhibits BMP signals required for embryogenesis and iron metabolism” (Nat Chem Biol, 2008)
